One block for each compound: values may come before it. Active and inactive are the calls of the source. The rule behind the calls is not given here.
Tests used:
[1] = tested on: Plasmodium falciparum; assay: Antimalarial activity against asexual Plasmodium falciparum 3D7 incubated for 72 hrs by LDH assay; assay type: functional, organism-based; settings: 3D7, 72 h
How it was run: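 P. falciparum 3D7 asexual parasites exposed 72 h at 37 °C (5 % CO2, 5 % O2) to a 10-point 1-in-3 dilution series […], 0.1 % DMSO; 0.1 % DMSO and 100 nM chloroquine as controls. Plates frozen at −80 °C and thawed, then LDH read (lactate/APAD/NBT/diaphorase, Tris pH 7.5) at 650 nm after 30 min.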

[2] = tested on: Plasmodium falciparum; assay: Antiplasmodial activity against Plasmodium falciparum NF54 stage V gametocytes assessed as reduction in xanthurenic acid induced female gametocyte development measured after 48 hrs by fluorescence microscopic analysis; settings: NF54, 48 h
[3] = tested on: Plasmodium falciparum; assay: Antimalarial activity against asexual synchronized ring stage Plasmodium falciparum 3D7 infected with human RBC assessed as parasite arrest measured after 24 hrs by giemsa staining based microscopy analysis; assay type: functional, organism-based
How it was run: (§1)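 Giemsa-stained blood smears scored by microscopy for stage progression.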

[4] = tested on: Plasmodium falciparum; assay: Effect on oxygen consumption rate in Plasmodium falciparum infected with human RBC at 5 uM in presence of NaN3 by Seahorse XFe24 analyzer; assay type: functional, organism-based
How it was run: (§2)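 Malate-dependent OCR of P. falciparum measured first as 5 basal timepoints. Compound (5 μM) then injected and OCR followed for 8 timepoints. TMPD (cytochrome c donor) then added for 5 timepoints, followed by NaN3 (complex IV inhibitor) for 5 timepoints. Means and SDs of 3 technical replicates.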

[5] = tested on: Plasmodium falciparum; assay: Antimalarial activity against asexual blood stage Plasmodium falciparum Dd2 incubated for 72 hrs by flow cytometry analysis; assay type: functional, organism-based; settings: Dd2, 72 h
How it was run: (§3)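 Asexual parasites were exposed to compound for 72 h and growth was read as SYBR green signal by flow cytometry (FACS).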

[6] = tested on: Plasmodium falciparum; assay: Effect on oxygen consumption rate in Plasmodium falciparum infected with human RBC at 5 uM by Seahorse XFe24 analyzer; assay type: functional, organism-based; how it was run: as §2
[7] = tested on: Plasmodium falciparum; assay: Antimalarial activity against asexual synchronized ring stage Plasmodium falciparum 3D7 infected with human RBC assessed as parasite arrest at 10 times EC50 treated every 24 hrs for 120 hrs followed by compound washout and subsequent addition of RBCs measured after 28 days by parasite reduction ratio assay; assay type: functional, organism-based
How it was run: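 Parasite reduction ratio assay on 3D7. […] Compound then washed out and uninfected RBCs and medium added. Regrowth measured by LDH assay after 28 days; means and SDs of 3 replicate experiments.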

[8] = tested on: Plasmodium falciparum; assay: Antimalarial activity against asexual N-cyclopropyl-4-((cyclopropyl(2,4-dichlorobenzyl)amino)methyl)benzamide-resistant Plasmodium falciparum harbouring DHODH genome with 2 fold CNV measured after 72 hrs by LDH assay; assay type: functional, organism-based
How it was run: (§4)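 They were tested in a 72 h LDH assay: 10-point 3-fold dilutions […] in 0.1 % DMSO, with 100 nM chloroquine as the kill control. Incubation was 37 °C under 5 % CO2/5 % O2, then freeze–thaw, APAD/NBT/diaphorase mix, A650 after 30 min, and a four-parameter fit.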

[9] = tested on: Plasmodium falciparum; assay: Antimalarial activity against asexual synchronized ring stage Plasmodium falciparum 3D7 infected with human RBC assessed as parasite arrest measured after 12 to 48 hrs by SYBR green staining based flow cytometry analysis; assay type: functional, organism-based; settings: time 12-48 hrs
How it was run: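 Parasitemia measured by flow cytometry of SYBR Green-stained infected RBCs; mean of three technical replicates.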

[10] = tested on: Plasmodium falciparum; assay: Effect on oxygen consumption rate in Plasmodium falciparum infected with human RBC at 5 uM in presence of TMPD by Seahorse XFe24 analyzer; assay type: functional, organism-based; how it was run: as §2
[11] = tested on: Plasmodium falciparum; assay: Antimalarial activity in asexual blood-stage Plasmodium falciparum Dd2-B2 infected in human O+ RBC assessed as minimum inoculum of resistance at 3 times IC90 measured for 60 days by SYBR green/Mito tracker deep red based flow cytometry analysis; assay type: functional, organism-based; settings: time 60.0 day
How it was run: (§5)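 Cultures were grown in human O+ RBCs at 3 % hematocrit in AlbuMAX-supplemented RPMI-1640 at 37 °C under 5 % O2/5 % CO2/90 % N2. […] Wells were checked three times weekly by flow cytometry and smear; a well was positive at 0.3 % parasitemia with parasites seen on smear.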

[12] = tested on: Plasmodium falciparum; assay: Antimalarial activity against asexual synchronized ring stage Plasmodium falciparum 3D7 infected with human RBC assessed as parasite growth inhibition measured after 48 hrs by giemsa staining based microscopy analysis; assay type: functional, organism-based; settings: 3D7, Erythrocyte; how it was run: as §1
[13] = tested on: Plasmodium falciparum; assay: Antimalarial activity against asexual blood stage Plasmodium falciparum Dd2-B2 assessed as parasite recrudescence by measuring minimum inoculum of resistance measured for 60 days by flow cytometry; assay type: functional; settings: time 60 day; how it was run: as §5
[14] = tested on: HepG2; assay: Cytotoxicity against human HepG2 cells assessed as reduction in cell viability measured after 48 hrs by cell-titer glo assay; assay type: functional
How it was run: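 HepG2 cells grown in DMEM with 10 % FCS; 1000 cells per well seeded onto a 1:2 dilution series from 50 μM (0.5 % DMSO). Incubated 48 h at 37 °C, 5 % CO2. Viability read by CellTiter-Glo and normalised to DMSO and 10 μM bortezomib controls. Value from four-parameter fit; average of ≥2 independent experiments.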

[15] = tested on: Plasmodium falciparum; assay: Antimalarial activity against asexual compound resistant Plasmodium falciparum harbouring cyt b F264L mutant at Qo site measured after 72 hrs by LDH assay; assay type: functional, organism-based; how it was run: as §4
[16] = tested on: Plasmodium falciparum; assay: Antimalarial activity against asexual Plasmodium falciparum SB1-A6 incubated for 72 hrs by SYBR green staining based flow cytometry analysis; assay type: functional, organism-based; settings: SB1-A6, 72 h; how it was run: as §3
[17] = tested on: Plasmodium berghei; assay: Antiplasmodial activity against exo-erythrocytic stage Plasmodium berghei sporozoites expressing GFP-Luc fused genes infected in human HepG2-A16-CD81 cells expressing EGFP assessed as reduction in parasite growth measured after 48 hrs by bioluminescence analysis; assay type: functional, organism-based; settings: HepG2-A16-CD81, 48 h
How it was run: (§6)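 HepG2 cells pre-treated with a 10-point dilution series of compound, then infected with luciferase-expressing P. berghei sporozoites. After 48 h, exoerythrocytic form viability read by bioluminescence.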

[18] = tested on: Plasmodium falciparum; assay: Antimalarial activity against asexual Plasmodium falciparum 3D7 harbouring cytb with V259L mutant at Qo site incubated for 72 hrs by SYBR green staining based flow cytometry analysis; settings: 3D7, 72 h
[19] = tested on: Plasmodium berghei; assay: Antiplasmodial activity against liver stage Plasmodium berghei sporozoites infected in human HepG2 assessed as reduction in parasite growth measured after 48 hrs by bioluminescence analysis; assay type: functional, organism-based; settings: HepG2, 48 h; how it was run: as §6
[20] = tested on: Plasmodium falciparum; assay: Antimalarial activity against asexual Plasmodium falciparum Dd2 harbouring ScDHODH incubated for 72 hrs by SYBR green staining based flow cytometry analysis; assay type: functional, organism-based; settings: Dd2, 72 h; how it was run: as §3
[21] = tested on: Plasmodium falciparum; assay: Antiplasmodial activity against Plasmodium falciparum NF54 stage V gametocytes assessed as reduction in xanthurenic acid induced male gametocyte development measured after 48 hrs by fluorescence microscopic analysis; settings: NF54, 48 h
[22] = tested on: Plasmodium falciparum; assay: Antimalarial activity against asexual N-cyclopropyl-4-((cyclopropyl(2,4-dichlorobenzyl)amino)methyl)benzamide-resistant Plasmodium falciparum harbouring DHODH genome with 5 fold CNV measured after 72 hrs by LDH assay; assay type: functional, organism-based; how it was run: as §4
[23] = tested on: Plasmodium falciparum; assay: Antimalarial activity against asexual compound resistant Plasmodium falciparum harbouring cyt b […] mutant at Qo site measured after 72 hrs by LDH assay; assay type: functional, organism-based; how it was run: as §4
[24] = tested on: Plasmodium falciparum; assay: Antimalarial activity against asexual 4-(((N-cyclopropyl-2,4,6-trimethylphenyl)sulfonamido)methyl)-N-methylbenzamide-resistant Plasmodium falciparum harbouring cyt b […] mutant at Qo site measured after 72 hrs by LDH assay; assay type: functional, organism-based; how it was run: as §4
[25] = tested on: Plasmodium falciparum; assay: Antimalarial activity against asexual blood stage Plasmodium falciparum Dd2 harbouring Cyt b with I22L mutant incubated for 72 hrs by flow cytometry analysis; assay type: functional, organism-based; settings: Dd2, 72 h; how it was run: as §3

Structure (SMILES): CCCN(Cc1ccc(C(=O)NC2CC2)cc1)Cc1c(C)cc(C)cc1C
EC50 [2]: > 25 µM

Structure (SMILES): O=C(NC1CC1)c1ccc(CN(Cc2ccc(Cl)cc2Cl)C2CC2)cc1
Activity [3]: Active | Activity [4]: Active | EC50 [5]: 0.118 µM | Activity [6]: Active | Activity [7]: Active; Compound Showed Moderate To Slow Rate Of Kill Than Pyrimethamine And Slightly Quicker Than Atq | EC50 [8]: 0.62 µM | Activity [9]: Active | Activity [10]: inactive | EC50 [2]: > 25 µM | Activity [11]: Active | EC50 [12]: 2.5 µM | Activity [13]: 1.9 10^7No_unit

Structure (SMILES): CNC(=O)c1ccc(CN(C2CC2)S(=O)(=O)c2c(C)cc(C)cc2C)cc1
EC50 [15]: 2.1 µM | Activity [3]: Active | EC50 [16]: > 10 µM | EC50 [17]: 0.07 µM | Activity [4]: Active | EC50 [5]: 0.07 µM | Activity [6]: Active | Activity [7]: Active; Compound Showed Moderate To Slow Rate Of Kill Than Pyrimethamine And Slightly Quicker Than Atq | EC50 [18]: 0.42 µM | Activity [9]: Active | EC50 [19]: > 50 µM | Activity [10]: inactive | EC50 [2]: > 25 µM | EC50 [20]: > 10 µM | EC50 [21]: 1.1 µM | Activity [11]: Active | EC50 [22]: 0.5 µM | EC50 [12]: 1.3 µM | EC50 [23]: 1.73 µM | EC50 [24]: 0.283 µM | EC50 [25]: 0.065 µM | Activity [13]: >2 10^7No_unit | CC50 [14]: > 40 µM | EC50 [1]: 0.11 µM

Structure (SMILES): Cc1cc(Nc2ccc(S(F)(F)(F)(F)F)cc2)n2nc(C(C)(F)F)nc2n1 [DSM-265]
EC50 [16]: > 10 µM | Activity [6]: inactive | Activity [10]: inactive | EC50 [20]: > 10 µM | EC50 [25]: 0.008 µM

Structure (SMILES): O=C1C(O)=C([C@H]2CC[C@H](c3ccc(Cl)cc3)CC2)C(=O)c2ccccc21 [ATOVAQUONE]
Activity [3]: Active | EC50 [16]: > 10 µM | Activity [4]: Active | Activity [6]: Active | EC50 [18]: 0.013 µM | Activity [9]: Active | Activity [10]: inactive | EC50 [20]: > 10 µM | EC50 [12]: 11.7 µM | EC50 [25]: 5.4 µM

The next lines start with results.

EC50 [1]: 0.59 µM
Structure (SMILES): O=C(NC1CC1)c1ccc(CN(Cc2ccccc2)Cc2ccccc2)cc1

EC50 [1]: 0.15 µM
Structure (SMILES): Cc1cccc(CN(Cc2ccc(C(=O)NC3CC3)cc2)C2CC2)c1C
CC50 [14]: > 40 µM

EC50 [1]: 1.8 µM
Structure (SMILES): O=C(NC1CCCC1)c1ccc(CN(Cc2ccc(Cl)cc2Cl)C2CC2)cc1

EC50 [1]: 0.4 µM
Structure (SMILES): CC(C)CN(Cc1ccc(C(=O)NC2CC2)cc1)C1CC1

EC50 [1]: > 10 µM
Structure (SMILES): CN(C(=O)c1ccc(CN(Cc2ccccc2)C2CC2)cc1)C1CC1

EC50 [1]: 1.2 µM
Structure (SMILES): O=C(Nc1ccccc1)c1ccc(CN(Cc2ccc(Cl)cc2Cl)C2CC2)cc1

Reference: ChEMBL document CHEMBL6092172, “Exploration and characterization of the antimalarial activity of cyclopropyl carboxamides that target the mitochondrial protein, cytochrome b” (Eur J Med Chem, 2024)
